Laboratory results from ChEMBL document CHEMBL1121923, “N2- and C-7 substituted actinomycin D analogues: synthesis, DNA-binding affinity, and biochemical and biological properties. Structure-activity relationship” (J Med Chem, 1981).
In brackets after ≈: the same amount, converted by molar mass.

Columns and labels:
P388 [1] = test: Concentration required for 50% inhibition of incorporation of labeled thymidine by p388 cells for synthesis of DNA (in vitro); format: functional; conditions: Mus musculus, read-out: ED50 (the source's name)
P388 [2] = test: Concentration required for 50% inhibition of incorporation of labeled uridine by P388 cells for the synthesis of RNA (in vitro); format: functional; conditions: Mus musculus, read-out: ED50 (the source's name)
CCRF-CEM = test: In vitro antitumor activity against human lymphoblastic leukemia cells.; format: functional; conditions: read-out: ID50 (the source's name)
In short: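 Human lymphoblastic leukemia CCRF-CEM cells grown in suspension culture; growth inhibition in vitro; ID50 (ng/mL) reported as the 50% inhibitory dose.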

P388 [3] = test: Percent of increased life span of P388 cells implanted CDF1 male mice; format: functional, Mus musculus
In short: (§1)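 CDF1 male mice, groups of seven, given 10^6 P388 cells ip on day 0; drug ip in 5% DMSO–saline on days 1, 5 and 9; controls received vehicle; range of doses tested, optimal nontoxic dose listed; median survival time; %ILS = (treated − control)/control × 100; average of two or more experiments.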

P388 [4] = test: Median survival time of the P388 cells implanted CDF1 male mice in vivo; format: functional, Mus musculus; in short: as §1
P388 [5] = test: Optimal dose for antitumor activity was measured in P388 cells of CDF1 male mice in vivo; format: functional, Mus musculus; in short: as §1
Bos taurus = species on record: Bos taurus; test: Thermal denaturation (deltaTm) of compound against calf thymus DNA was measured; format: ADME; conditions: cattle, in vitro
In short: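 Calf thymus DNA (MW 100 000–500 000) in 0.01 M phosphate, 5 × 10^-3 M EDTA, pH 7.0; drug 7 × 10^-4 M, DNA nucleotide 7 × 10^-3 M; 259 nm absorbance read at 0.25–1.0 °C steps; Tm taken at 50% hyperchromicity; ΔTm = complex Tm minus DNA Tm.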

Row | Compound | EC50 (P388 [1]) | EC50 (P388 [2]) | IC50 (CCRF-CEM) | ILS (P388 [3]) | MST (P388 [4]) | Optimal dose (P388 [5]) | Delta Tm (Bos taurus)
1 | Cc1c2oc3c(C)c(O)c(N)c(C(=O)N[C@@H]4C(=O)N[C@H](C(C)C)C(=O)N5CCC[C@H]5C(=O)N(C)CC(=O)N(C)[C@@H](C(C)C)C(=O)O[C@@H]4C)c3nc-2c(C(=O)N[C@@H]2C(=O)N[C@H](C(C)C)C(=O)N3CCC[C@H]3C(=O)N(C)CC(=O)N(C)[C@@H](C(C)C)C(=O)O[C@@H]2C)c/c1=N/Cc1ccco1 | 2450 nM | 810 nM | – | – | – | – | –
2 | Cc1c2oc3c(C)c(OCc4ccc(Cl)cc4)cc(C(=O)N[C@@H]4C(=O)N[C@H](C(C)C)C(=O)N5CCC[C@H]5C(=O)N(C)CC(=O)N(C)[C@@H](C(C)C)C(=O)O[C@@H]4C)c3nc-2c(C(=O)N[C@@H]2C(=O)N[C@H](C(C)C)C(=O)N3CCC[C@H]3C(=O)N(C)CC(=O)N(C)[C@@H](C(C)C)C(=O)O[C@@H]2C)c(N)c1=O | – | – | 0.5 µg/mL (≈ 0.358 µM) | 52% | 16 days | 0.45 mg/kg | –
3 | Cc1c2oc3c(C)c(O)c(N)c(C(=O)N[C@@H]4C(=O)N[C@H](C(C)C)C(=O)N5CCC[C@H]5C(=O)N(C)CC(=O)N(C)[C@@H](C(C)C)C(=O)O[C@@H]4C)c3nc-2c(C(=O)N[C@@H]2C(=O)N[C@H](C(C)C)C(=O)N3CCC[C@H]3C(=O)N(C)CC(=O)N(C)[C@@H](C(C)C)C(=O)O[C@@H]2C)cc1=O | 5080 nM | 3220 nM | 0.95 µg/mL (≈ 0.747 µM) | 129% | 24 days | 1.2 mg/kg | –
4 | Cc1c2oc3c(C)c(O)c(N)c(C(=O)N[C@@H]4C(=O)N[C@H](C(C)C)C(=O)N5CCC[C@H]5C(=O)N(C)CC(=O)N(C)[C@@H](C(C)C)C(=O)O[C@@H]4C)c3nc-2c(C(=O)N[C@@H]2C(=O)N[C@H](C(C)C)C(=O)N3CCC[C@H]3C(=O)N(C)CC(=O)N(C)[C@@H](C(C)C)C(=O)O[C@@H]2C)cc1=N | 1230 nM | 82 nM | – | – | – | – | –
5 | Cc1c2oc3c(C)c(OC(=O)c4ccc5ccccc5c4)cc(C(=O)N[C@@H]4C(=O)N[C@H](C(C)C)C(=O)N5CCC[C@H]5C(=O)N(C)CC(=O)N(C)[C@@H](C(C)C)C(=O)O[C@@H]4C)c3nc-2c(C(=O)N[C@@H]2C(=O)N[C@H](C(C)C)C(=O)N3CCC[C@H]3C(=O)N(C)CC(=O)N(C)[C@@H](C(C)C)C(=O)O[C@@H]2C)c(N)c1=O | – | – | – | 71% | 18 days | 0.9 mg/kg | –
6 | Cc1c2oc3c(C)c(O)c(N)c(C(=O)N[C@@H]4C(=O)N[C@H](C(C)C)C(=O)N5CCC[C@H]5C(=O)N(C)CC(=O)N(C)[C@@H](C(C)C)C(=O)O[C@@H]4C)c3nc-2c(C(=O)N[C@@H]2C(=O)N[C@H](C(C)C)C(=O)N3CCC[C@H]3C(=O)N(C)CC(=O)N(C)[C@@H](C(C)C)C(=O)O[C@@H]2C)c/c1=N/Cc1ccc[nH]1 | 370 nM | 184 nM | – | – | – | – | –
7 | CCCCNc1c(C(=O)N[C@@H]2C(=O)N[C@H](C(C)C)C(=O)N3CCC[C@H]3C(=O)N(C)CC(=O)N(C)[C@@H](C(C)C)C(=O)O[C@@H]2C)c2nc3c(C(=O)N[C@@H]4C(=O)N[C@H](C(C)C)C(=O)N5CCC[C@H]5C(=O)N(C)CC(=O)N(C)[C@@H](C(C)C)C(=O)O[C@@H]4C)ccc(C)c3oc-2c(C)c1=O | – | – | 0.95 µg/mL (≈ 0.724 µM) | 36% | 15 days | 0.9 mg/kg | –
8 | Cc1c2oc3c(C)c(OC(=O)c4ccccc4)cc(C(=O)N[C@@H]4C(=O)N[C@H](C(C)C)C(=O)N5CCC[C@H]5C(=O)N(C)CC(=O)N(C)[C@@H](C(C)C)C(=O)O[C@@H]4C)c3nc-2c(C(=O)N[C@@H]2C(=O)N[C@H](C(C)C)C(=O)N3CCC[C@H]3C(=O)N(C)CC(=O)N(C)[C@@H](C(C)C)C(=O)O[C@@H]2C)c(N)c1=O | – | – | 2.5 µg/mL (≈ 1.82 µM) | 91% | 20 days | 0.75 mg/kg | –
9 | CCCOc1cc(C(=O)N[C@@H]2C(=O)N[C@H](C(C)C)C(=O)N3CCC[C@H]3C(=O)N(C)CC(=O)N(C)[C@@H](C(C)C)C(=O)O[C@@H]2C)c2nc3c(C(=O)N[C@@H]4C(=O)N[C@H](C(C)C)C(=O)N5CCC[C@H]5C(=O)N(C)CC(=O)N(C)[C@@H](C(C)C)C(=O)O[C@@H]4C)c(N)c(=O)c(C)c-3oc2c1C | 1980 nM | 230 nM | 0.31 µg/mL (≈ 0.236 µM) | 52% | 16 days | 0.75 mg/kg | –
10 | Cc1c2oc3c(C)ccc(C(=O)N[C@@H]4C(=O)N[C@H](C(C)C)C(=O)N5CCC[C@H]5C(=O)N(C)CC(=O)N(C)[C@@H](C(C)C)C(=O)O[C@@H]4C)c3nc-2c(C(=O)N[C@@H]2C(=O)N[C@H](C(C)C)C(=O)N3CCC[C@H]3C(=O)N(C)CC(=O)N(C)[C@@H](C(C)C)C(=O)O[C@@H]2C)c(NCCCCCCCCN)c1=O | – | – | 0.31 µg/mL (≈ 0.224 µM) | 27% | 14 days | 1.8 mg/kg | –
11 | Cc1c2oc3c(C)ccc(C(=O)N[C@@H]4C(=O)N[C@H](C(C)C)C(=O)N5CCC[C@H]5C(=O)N(C)CC(=O)N(C)[C@@H](C(C)C)C(=O)O[C@@H]4C)c3nc-2c(C(=O)N[C@@H]2C(=O)N[C@H](C(C)C)C(=O)N3CCC[C@H]3C(=O)N(C)CC(=O)N(C)[C@@H](C(C)C)C(=O)O[C@@H]2C)c(NCCCN)c1=O | 430 nM | 118 nM | 0.3 µg/mL (≈ 0.229 µM) | 172% | 30 days | 1.2 mg/kg | –
12 | CCCCOc1cc(C(=O)N[C@@H]2C(=O)N[C@H](C(C)C)C(=O)N3CCC[C@H]3C(=O)N(C)CC(=O)N(C)[C@@H](C(C)C)C(=O)O[C@@H]2C)c2nc3c(C(=O)N[C@@H]4C(=O)N[C@H](C(C)C)C(=O)N5CCC[C@H]5C(=O)N(C)CC(=O)N(C)[C@@H](C(C)C)C(=O)O[C@@H]4C)c(N)c(=O)c(C)c-3oc2c1C | 11300 nM | 770 nM | – | 33% | 14 days | 0.75 mg/kg | –
13 | Cc1c2oc3c(C)c(OCc4ccc([N+](=O)[O-])cc4)cc(C(=O)N[C@@H]4C(=O)N[C@H](C(C)C)C(=O)N5CCC[C@H]5C(=O)N(C)CC(=O)N(C)[C@@H](C(C)C)C(=O)O[C@@H]4C)c3nc-2c(C(=O)N[C@@H]2C(=O)N[C@H](C(C)C)C(=O)N3CCC[C@H]3C(=O)N(C)CC(=O)N(C)[C@@H](C(C)C)C(=O)O[C@@H]2C)c(N)c1=O | – | – | 0.5 µg/mL (≈ 0.355 µM) | 33% | 14 days | 0.6 mg/kg | –
14 | Cc1c2oc3c(C)c(OCc4ccc(Cl)c(Cl)c4)cc(C(=O)N[C@@H]4C(=O)N[C@H](C(C)C)C(=O)N5CCC[C@H]5C(=O)N(C)CC(=O)N(C)[C@@H](C(C)C)C(=O)O[C@@H]4C)c3nc-2c(C(=O)N[C@@H]2C(=O)N[C@H](C(C)C)C(=O)N3CCC[C@H]3C(=O)N(C)CC(=O)N(C)[C@@H](C(C)C)C(=O)O[C@@H]2C)c(N)c1=O [listing 1 of 2 here] | – | – | – | 81% | 19 days | 0.5 mg/kg | –
15 | Cc1c2oc3c(C)c(O)c(N)c(C(=O)N[C@@H]4C(=O)N[C@H](C(C)C)C(=O)N5CCC[C@H]5C(=O)N(C)CC(=O)N(C)[C@@H](C(C)C)C(=O)O[C@@H]4C)c3nc-2c(C(=O)N[C@@H]2C(=O)N[C@H](C(C)C)C(=O)N3CCC[C@H]3C(=O)N(C)CC(=O)N(C)[C@@H](C(C)C)C(=O)O[C@@H]2C)c/c1=N/Cc1cccc(Oc2ccccc2)c1 | 1500 nM | 700 nM | – | – | – | – | –
16 | Cc1c2oc3c(C)c(OC(=O)C45CC6CC(CC(C6)C4)C5)cc(C(=O)N[C@@H]4C(=O)N[C@H](C(C)C)C(=O)N5CCC[C@H]5C(=O)N(C)CC(=O)N(C)[C@@H](C(C)C)C(=O)O[C@@H]4C)c3nc-2c(C(=O)N[C@@H]2C(=O)N[C@H](C(C)C)C(=O)N3CCC[C@H]3C(=O)N(C)CC(=O)N(C)[C@@H](C(C)C)C(=O)O[C@@H]2C)c(N)c1=O | 730 nM | 176 nM | 0.2 µg/mL (≈ 0.14 µM) | 167% | 28 days | 0.5 mg/kg | –
17 | Cc1c2oc3c(C)c(O)c(N)c(C(=O)N[C@@H]4C(=O)N[C@H](C(C)C)C(=O)N5CCC[C@H]5C(=O)N(C)CC(=O)N(C)[C@@H](C(C)C)C(=O)O[C@@H]4C)c3nc-2c(C(=O)N[C@@H]2C(=O)N[C@H](C(C)C)C(=O)N3CCC[C@H]3C(=O)N(C)CC(=O)N(C)[C@@H](C(C)C)C(=O)O[C@@H]2C)c/c1=N/Cc1ccccc1 | 2700 nM | 1400 nM | – | – | – | – | –
18 | CCCNc1c(C(=O)N[C@@H]2C(=O)N[C@H](C(C)C)C(=O)N3CCC[C@H]3C(=O)N(C)CC(=O)N(C)[C@@H](C(C)C)C(=O)O[C@@H]2C)c2nc3c(C(=O)N[C@@H]4C(=O)N[C@H](C(C)C)C(=O)N5CCC[C@H]5C(=O)N(C)CC(=O)N(C)[C@@H](C(C)C)C(=O)O[C@@H]4C)ccc(C)c3oc-2c(C)c1=O | > 5500 nM | 1820 nM | 0.45 µg/mL (≈ 0.347 µM) | 55% | 17 days | 1.2 mg/kg | –
19 | Cc1c2oc3c(C)c(OCc4ccc(Cl)c(Cl)c4)cc(C(=O)N[C@@H]4C(=O)N[C@H](C(C)C)C(=O)N5CCC[C@H]5C(=O)N(C)CC(=O)N(C)[C@@H](C(C)C)C(=O)O[C@@H]4C)c3nc-2c(C(=O)N[C@@H]2C(=O)N[C@H](C(C)C)C(=O)N3CCC[C@H]3C(=O)N(C)CC(=O)N(C)[C@@H](C(C)C)C(=O)O[C@@H]2C)c(N)c1=O [listing 2 of 2 here] | – | – | – | – | – | – | 0
20 | Cc1c2oc3c(C)ccc(C(=O)N[C@@H]4C(=O)N[C@H](C(C)C)C(=O)N5CCC[C@H]5C(=O)N(C)CC(=O)N(C)[C@@H](C(C)C)C(=O)O[C@@H]4C)c3nc-2c(C(=O)N[C@@H]2C(=O)N[C@H](C(C)C)C(=O)N3CCC[C@H]3C(=O)N(C)CC(=O)N(C)[C@@H](C(C)C)C(=O)O[C@@H]2C)c(NCCCCCN)c1=O | – | – | – | – | – | – | 1.1
